Assay results from ChEMBL document CHEMBL4145639, “Cytochalasans Produced by the Coculture of Aspergillus flavipes and Chaetomium globosum” (J Nat Prod, 2018).
Calls of active or inactive are those of the source. The calls are words filed in the database; no cut-off is given here.

What was measured:
Murine T-cell line = test: Immunomodulatory activity in Kunming mouse T cells assessed as inhibition of ConA-induced cell proliferation at 40 uM after 48 hrs by MTT assay; format: functional, cell-based
Outline: (§1)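 Splenocytes came from three male KM mice (25 g), seeded at 5 × 10^5 cells/well. Stimulation was 5 μg/mL ConA (T cells) or 10 μg/mL LPS (B cells), with compounds in DMSO at final 40 μM. After 48 h culture, MTT was read at 570 nm. Stimulated and unstimulated controls set baseline proliferation.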

Staphylococcus aureus = test: Antimicrobial activity against Staphylococcus aureus by agar well diffusion method; format: functional, organism-based
Outline: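 Agar-well diffusion against S. aureus (Gram-positive) and a Gram-negative organism the paper calls C. bacillus. Cefotaxime sodium and tetracycline served as positive controls, with solvent DMSO as the negative control.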

Escherichia coli = test: Antimicrobial activity against Escherichia coli by agar well diffusion method
B-cell line = test: Immunomodulatory activity in Kunming mouse B cells assessed as inhibition of LPS-induced cell proliferation at 40 uM after 48 hrs by MTT assay; format: functional, cell-based; outline: as §1
MCF7 = test: Antiproliferative activity against human MCF7 cells after 48 hrs by MTT assay; format: functional, cell-based; details: MCF7, 48 h
Outline: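 Cells were grown in RPMI 1640 with 10% FBS, penicillin and streptomycin at 37 °C in 5% CO2 and seeded at 5000 cells/well. Compounds (50, 25, 12.5, 6.25, 3.12, 1.56 μM; final DMSO 0.5%) were added 24 h later and incubated 48 h. MTT was added for 4 h, cells lysed in SDS/isopropanol/HCl, and A570 read. Runs were triplicate, with doxorubicin as positive control. IC50 came from means ± SEM.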

Compound | inhibition (Murine T-cell line) | Activity (Staphylococcus aureus) | Activity (Escherichia coli) | inhibition (B-cell line) | IC50 (MCF7)
C/C1=C\[C@@H](C)C/C=C/[C@H]2[C@H](O)[C@@]3(C)O[C@@]4(CC(=O)c5ccccc5N)NC(=O)[C@]2(C(=O)CC[C@H](O)C1=O)[C@H]4[C@@H]3C | Active | inactive | inactive |  | 
C/C1=C\[C@H]2C=C(CO)[C@@H](C)[C@H]3[C@H](CC(C)C)NC(=O)[C@]32C(=O)CCC(=O)[C@@H](O)CC1 | Active | inactive | inactive |  | 
C/C1=C\[C@H]2C=C(CO)[C@@H](C)[C@H]3[C@H](CC(C)C)NC(=O)[C@]32C(=O)CCC(=O)[C@H](O)CC1 |  | inactive | inactive | Active | 
C/C1=C\[C@H]2C=C(CO)[C@@H](C)[C@H]3[C@H](CC(C)C)NC(=O)[C@]32C(=O)CC[C@@H](O)C(=O)CC1 | Active | inactive | inactive |  | 
C/C1=C\[C@H]2C=C(CO)[C@@H](C)[C@H]3[C@H](CC(C)C)NC(=O)[C@]32C(=O)CC[C@H](O)C(=O)CC1 | Active | inactive | inactive |  | 
C/C1=C\[C@@H](C)C/C=C/[C@H]2[C@@H]3O[C@]3(C)[C@@H](C)[C@H]3[C@H](C(O)c4c[nH]c5ccccc45)NC(=O)[C@]32C(=O)CC[C@H](O)C1=O (stereo in doubt; 5) | Active | inactive | inactive |  | 
C/C1=C\[C@@H](C)C/C=C/[C@H]2[C@@H]3O[C@]3(C)[C@@H](C)[C@H]3[C@H](C(O)c4c[nH]c5ccccc45)NC(=O)[C@]32C(=O)CC[C@H](O)C1=O (stereo in doubt; 6) | Active | inactive | inactive | Active | 
C=C1[C@@H](C)[C@H]2[C@H](C(OC)c3c[nH]c4ccccc34)NC(=O)[C@]23C(=O)CC[C@H](O)C(=O)/C(C)=C/[C@@H](C)C/C=C/[C@H]3[C@@H]1O (stereo in doubt; 7) | Active | inactive | inactive | Active | 
C=C1[C@@H](C)[C@H]2[C@H](C(OC)c3c[nH]c4ccccc34)NC(=O)[C@]23C(=O)CC[C@H](O)C(=O)/C(C)=C/[C@@H](C)C/C=C/[C@H]3[C@@H]1O (stereo in doubt; 8) [listing 1 of 2 here] |  |  |  |  | 20.7 µM
C=C1[C@@H](C)[C@H]2[C@H](C(OC)c3c[nH]c4ccccc34)NC(=O)[C@]23C(=O)CC[C@H](O)C(=O)/C(C)=C/[C@@H](C)C/C=C/[C@H]3[C@@H]1O (stereo in doubt; 8) [listing 2 of 2 here] | Active | inactive | inactive | Active | 
COC(c1c[nH]c2ccccc12)[C@@H]1NC(=O)[C@@]23C(=O)CC[C@H](O)C(=O)/C(C)=C/[C@@H](C)C/C=C/[C@H]2[C@H](O)C(C)=C(C)[C@@H]13 (stereo in doubt; 9) | Active | inactive | inactive | Active | 
COC(c1c[nH]c2ccccc12)[C@@H]1NC(=O)[C@@]23C(=O)CC[C@H](O)C(=O)/C(C)=C/[C@@H](C)C/C=C/[C@H]2[C@H](O)C(C)=C(C)[C@@H]13 (stereo in doubt; 10) |  | inactive | inactive | Active | 
C/C1=C\[C@@H](C)C/C=C/[C@H]2[C@H](O)[C@@]3(C)O[C@@]4(CC56OC5Nc5ccccc56)NC(=O)[C@]2(C(=O)CC[C@H](O)C1=O)[C@H]4[C@@H]3C (stereo in doubt; 11) [listing 1 of 2 here] |  |  |  |  | 27.9 µM
C/C1=C\[C@@H](C)C/C=C/[C@H]2[C@H](O)[C@@]3(C)O[C@@]4(CC56OC5Nc5ccccc56)NC(=O)[C@]2(C(=O)CC[C@H](O)C1=O)[C@H]4[C@@H]3C (stereo in doubt; 11) [listing 2 of 2 here] |  | inactive | inactive |  | 
C/C1=C\[C@@H](C)C/C=C/[C@H]2[C@H](O)[C@@]3(C)O[C@@]4(CC56OC5Nc5ccccc56)NC(=O)[C@]2(C(=O)CC[C@H](O)C1=O)[C@H]4[C@@H]3C (stereo in doubt; 12) | Active | inactive | inactive |  | 
